Hits are enriched below; roughly 1.8% of the tested compounds scored in any of these assays.
PG9 Ab binder: small molecules binding HIV-1 gp120 antibody PG9; TR-FRET gp120-PG9 antibody binding; inhibition, % at 6.7 µM; hit rate 0.43% among 360,000; AID 624416; in the data active = inhibition above about 8.5%
Rin1 Abl inh: inhibitors of human Rin1-Abl protein interaction. inhibition, % at 7.35 µM. TR-FRET Rin1/Abl binding, biochemical. hit rate 0.4% among 360,000. AID 588664. P00519+Q13671; in the data active = inhibition above about 5%, passing the limit was not always enough
NR1D1 modulator: modulates human Rev-erb alpha binding to DNA. P20393. Rev-erbα–FITC-DNA binding, fluorescence polarization, 90 min. activity, % at 10 µM. hit rate 0.79% among 370,000. AID 1259318;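 active = activity above about 14%, limit read from the data; passing the limit was not always enough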;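 also: 0% = DMSO wells with 35 nM protein and 100% = DMSO wells with 750 nM protein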
Tb MetRS inh: Trypanosoma brucei MetRS inhibition | hit rate 0.4% among 360,000 | inhibition, % at 11.9 µM | purified T. brucei MetRS, ATP depletion, Kinase-Glo luminescence;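 active = inhibition above a per-plate cutoff of the control wells' mean inhibition plus 3 SD, cut at about 5.5% in these data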;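 also: 0% = DMSO wells median and 100% = median of wells with control inhibitor compound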
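Test system: purified T. brucei MetRS enzyme. Also added: ATP, methionine and E. coli bulk tRNA substrates. Compound: 11.9 µM single point. Schedule: 15 min enzyme-compound preincubation, 2 h reaction, 10 min detection, 25 °C. Signal: luciferase luminescence of residual ATP, Kinase-Glo. Evaluation: percent inhibition versus plate control medians. Controls: DMSO wells, low control.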
PG9 bind confirm: PG9 antibody binding, confirmed; shares compounds with PG9 Ab binder; inhibition, % at 6.7 µM; hit rate 90% among 1,500; AID 651571; TR-FRET PG9 antibody binding, biochemical; in the data active = inhibition above about 9%
PGV04 Ab binding: PGV04 control antibody binding, counter-screen; shares compounds with PG9 Ab binder; AID 651604; hit rate 95% among 1,500; inhibition, % at 6.7 µM; TR-FRET PGV04 antibody-gp120 binding, biochemical; in the data active = inhibition above about 9.5%
Rev-erbA confirm: confirmation of modulators of human Rev-erb alpha DNA binding | activation, % at 25 µM | Rev-erb alpha FITC-DNA binding, fluorescence polarization, 90 min | shares compounds with NR1D1 modulator | hit rate 61% among 3,000;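 active = activation at or above a set limit, or at least 3 SD above the negative control mean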;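 also: 0% = 35 nM protein with DMSO and 100% = 750 nM protein high control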
RORg counter: counter-screen for Rev-erb alpha modulators: RORgamma DNA binding; shares compounds with NR1D1 modulator; purified RORgamma protein-FITC-DNA binding, fluorescence polarization; IC50, µM; hit rate 8% among 910; AID 1259320;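 active = Compounds whose fitted half-maximal concentration for disrupting protein-DNA binding is below 10 micromolar; the record names Rev-erb in its text, so the target is in doubt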
* = called active by the depositor.

For CC1(C)O[C@@H]2CC3C4CCC5=CC(=O)C=C[C@]5(C)C4[C@@H](O)C[C@]3(C)[C@]2(C(=O)CO)O1 (some centres not stated) the results were NR1D1 modulator -7.
For N#CC1(NC(=O)CSc2nncn2-c2ccccc2F)CCCC1 the results were PG9 Ab binder -2, Rin1 Abl inh 3, NR1D1 modulator -1 and Tb MetRS inh 0.
For COc1ccc(Nc2cnn(-c3nc4ccccc4s3)c(=O)c2Cl)cc1 the results were PG9 Ab binder 0, Rin1 Abl inh -2, NR1D1 modulator 0 and Tb MetRS inh 1.
O=C(CSCc1nc2ccccc2[nH]1)Nc1ccc2ccccc2c1 was read as PG9 Ab binder -1, Rin1 Abl inh 3, NR1D1 modulator 0 and Tb MetRS inh 1.
COc1cccc(NC(=O)CSc2ncnc3c2oc2ccccc23)c1 was read as PG9 Ab binder 69*, Rin1 Abl inh -351, NR1D1 modulator 685*, Tb MetRS inh 0, PG9 bind confirm 75*, PGV04 Ab binding 93*, Rev-erbA confirm 749* and RORg counter >40.
For CCCCc1c(-c2ccccc2OC)ncn1Cc1ccc(OC)c(Cl)c1 the results were PG9 Ab binder 1 and NR1D1 modulator -4.
Screening COc1cccc(-c2nnc3sc(-c4cccs4)nn23)c1 returned PG9 Ab binder 39*, Rin1 Abl inh -1, NR1D1 modulator 41*, Tb MetRS inh -1, PG9 bind confirm 33*, PGV04 Ab binding 57* and Rev-erbA confirm 13.
CC(=O)OC(C(=O)Nc1nncs1)c1ccccc1 (configuration not stated) was read as PG9 Ab binder -2, Rin1 Abl inh 1, NR1D1 modulator 0 and Tb MetRS inh 0.
`CC1CCN(C(=O)COC(=O)c2ccc(N3CCCC3=O)cc2)CC1` gave PG9 Ab binder -2, Rin1 Abl inh 0, NR1D1 modulator -3 and Tb MetRS inh 0.
Screening Oc1ccc(/C=N/n2c(-c3ccco3)csc2=Nc2cccnc2)c(O)c1 returned PG9 Ab binder -4, Rin1 Abl inh -3, NR1D1 modulator 0 and Tb MetRS inh 0.
`COC(=O)[C@]12C[C@H](CC(=O)NCc3ccc(C)o3)C(=O)N(CCC3=CCCCC3)C1=C[C@H](C1CCCC1)O[C@@H]2C` gave NR1D1 modulator 4.
Screening COc1ccc(OC)c(CN2CCN(C(=O)c3cccc(S(=O)(=O)Nc4ccc(F)cc4)c3)CC2)c1 returned PG9 Ab binder 0, Rin1 Abl inh 2, NR1D1 modulator 1 and Tb MetRS inh 0.
Cc1ccccc1Nc1nn2c(=O)c3ccccc3nc2s1 was read as PG9 Ab binder 36*, Rin1 Abl inh -3, NR1D1 modulator 37*, Tb MetRS inh 0, PG9 bind confirm 31*, PGV04 Ab binding 47* and Rev-erbA confirm 19*.
COc1ccc(N(CC(=O)Nc2cccc(C)c2C)S(=O)(=O)c2c(C)n[nH]c2C)cc1 was read as PG9 Ab binder -3, Rin1 Abl inh -2, NR1D1 modulator 7 and Tb MetRS inh 0.
Cc1ccc(S(=O)(=O)N(CCC(=O)N2CCOCC2)c2ccccc2)cc1 was read as PG9 Ab binder -1, Rin1 Abl inh 3, NR1D1 modulator -3 and Tb MetRS inh 0.
For COc1cc(-c2ccc3c(=O)c4ccccc4sc3c2)cc(OC)c1OC the results were PG9 Ab binder 17*, Rin1 Abl inh 4, NR1D1 modulator 76*, Tb MetRS inh 0, PG9 bind confirm 20*, PGV04 Ab binding 31*, Rev-erbA confirm 49* and RORg counter >40.
Screening Cc1sc2nc(SCC(=O)NCc3ccco3)n(Cc3ccccc3)c(=O)c2c1C returned PG9 Ab binder 20*, Rin1 Abl inh -7, NR1D1 modulator 37*, Tb MetRS inh 0, PG9 bind confirm 14*, PGV04 Ab binding 20* and Rev-erbA confirm 31*.
Cc1ccc(-n2c(SCC(=O)NCc3ccco3)nc3sc(C)c(C)c3c2=O)cc1 was read as PG9 Ab binder 30*, Rin1 Abl inh -1, NR1D1 modulator 67*, Tb MetRS inh -2, PG9 bind confirm 29*, PGV04 Ab binding 42* and Rev-erbA confirm 63*.
Screening COc1ccc(/C=N/NC(=O)CN(C)C(=O)OCc2ccccc2)cc1OC returned PG9 Ab binder -2, Rin1 Abl inh 4, NR1D1 modulator 5 and Tb MetRS inh -1.
`Cc1ccc(C(=O)NC2CCCCN(Cc3ccccc3C)C2=O)cc1` (configuration not stated) gave NR1D1 modulator 0.
For COc1ccc(-c2nnc(NC(=O)C(C)C)s2)c(OC)c1 the results were PG9 Ab binder 12*, Rin1 Abl inh -11, NR1D1 modulator 38*, Tb MetRS inh 0, PG9 bind confirm 20*, PGV04 Ab binding 30*, Rev-erbA confirm 28* and RORg counter >40.
CCCNC(=O)c1ccc2c(=O)n3c(-c4ccc(C)cc4)csc3nc2c1 was read as PG9 Ab binder 24*, Rin1 Abl inh -1, NR1D1 modulator 26*, Tb MetRS inh 0, PG9 bind confirm 37*, PGV04 Ab binding 68* and Rev-erbA confirm 24*.
Screening CC(=O)c1ccc(N2CCN(S(=O)(=O)c3cc4c(cc3C)NC(=O)CO4)CC2)cc1 returned PG9 Ab binder 37*, Rin1 Abl inh -1, NR1D1 modulator 31*, Tb MetRS inh -1, PG9 bind confirm 33*, PGV04 Ab binding 48* and Rev-erbA confirm 23*.
N#Cc1ccc(-c2ccc3c(c2)OCO3)nc1SCC(=O)OCc1ccccc1 was read as PG9 Ab binder 13*, Rin1 Abl inh -6, NR1D1 modulator 24*, Tb MetRS inh 0, PG9 bind confirm 14*, PGV04 Ab binding 29* and Rev-erbA confirm 19*.
CCc1c(-c2cccc(F)c2)ncn1CCc1ccccc1OC was read as PG9 Ab binder 2 and NR1D1 modulator 3.
Screening N#Cc1cc2c(nc1SCc1ccccc1)CCCC2 returned PG9 Ab binder 36*, Rin1 Abl inh -2, NR1D1 modulator 28*, Tb MetRS inh -1, PG9 bind confirm 44*, PGV04 Ab binding 76* and Rev-erbA confirm 21*.

Source: PubChem (several laboratories)
